Assay results published in ChEMBL document CHEMBL3779813, “Design, synthesis, topoisomerase I & II inhibitory activity, antiproliferative activity, and structure-activity relationship study of pyrazoline derivatives: An ATP-competitive human topoisomerase IIα catalytic inhibitor” (Bioorg Med Chem, 2016).
Structures can show the parent of a compound that is named as a salt. The source made the active and inactive calls. The rule behind the calls is not given here.

Assays:
[1] = Antiproliferative activity against human BT474 cells after 72 hrs by CCK8 assay; type: functional, cell-based; settings: BT-474, 72 h
How it was run: (§1)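 Cells grown in RPMI 1640 with 10% FBS and 1% penicillin, 37 °C, 5% CO2. Seeded at 10^4 cells/well, 24 h at 37 °C, then compound for 72 h. CCK-8 (mitochondrial dehydrogenase) added, 4 h at 37 °C, absorbance read at 450 nm; IC50 derived. Compound stocks 20 mM in DMSO.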

[2] = Antiproliferative activity against human HCT15 cells after 72 hrs by CCK8 assay; type: functional, cell-based; settings: HCT-15, 72 h; how it was run: as §1
T47D = test: Antiproliferative activity against human T47D cells after 72 hrs by CCK8 assay; type: functional, cell-based; how it was run: as §1
[3] = target: T1, DNA topoisomerase 1 (Homo sapiens) (UniProt P11387); test: Inhibition of human recombinant topoisomerase 1 assessed as relaxation of supercoiled plasmid DNA pBR322 at 100 uM after 30 mins by ethidium bromide staining based agarose gel electrophoresis
T1 sequence (whole entry): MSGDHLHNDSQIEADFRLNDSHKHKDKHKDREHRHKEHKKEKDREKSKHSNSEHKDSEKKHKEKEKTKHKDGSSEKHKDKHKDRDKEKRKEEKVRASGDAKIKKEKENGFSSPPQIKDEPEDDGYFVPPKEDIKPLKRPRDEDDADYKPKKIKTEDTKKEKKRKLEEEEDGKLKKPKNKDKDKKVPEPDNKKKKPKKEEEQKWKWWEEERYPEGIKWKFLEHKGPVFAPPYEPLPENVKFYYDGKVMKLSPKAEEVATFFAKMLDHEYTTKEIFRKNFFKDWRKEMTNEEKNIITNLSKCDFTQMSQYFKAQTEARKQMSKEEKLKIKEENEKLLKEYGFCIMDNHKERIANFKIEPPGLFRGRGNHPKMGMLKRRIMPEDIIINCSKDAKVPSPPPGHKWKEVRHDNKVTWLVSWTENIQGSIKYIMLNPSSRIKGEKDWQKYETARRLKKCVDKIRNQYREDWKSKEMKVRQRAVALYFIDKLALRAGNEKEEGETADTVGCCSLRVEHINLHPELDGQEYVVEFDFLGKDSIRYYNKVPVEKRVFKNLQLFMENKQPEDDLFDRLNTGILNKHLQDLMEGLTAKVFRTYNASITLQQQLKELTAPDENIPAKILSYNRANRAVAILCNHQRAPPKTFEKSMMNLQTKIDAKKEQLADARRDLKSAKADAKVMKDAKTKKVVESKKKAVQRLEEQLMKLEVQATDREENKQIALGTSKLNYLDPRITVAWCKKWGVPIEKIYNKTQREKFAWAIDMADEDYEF
How it was run: (§2)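 Recombinant human topo I (1 unit) with 100 ng supercoiled pBR322, 30 min at 37 °C in 10 mM Tris-HCl pH 7.9, 150 mM NaCl, 0.1% BSA, 1 mM spermidine, 5% glycerol. Stopped with sarcosyl buffer; 0.8% agarose, 60 V 1 h in TAE, ethidium bromide stain 30 min, UV densitometry of relaxation as % inhibition.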

[4] = target: DNA topoisomerase 2-alpha (Homo sapiens) (UniProt P11388); test: Inhibition of human recombinant topoisomerase 2alpha assessed as relaxation of supercoiled plasmid DNA pBR322 at 20 uM after 30 mins by ethidium bromide staining based agarose gel electrophoresis
How it was run: (§3)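 Human topo IIα (1 unit) and 100 ng supercoiled pBR322 incubated 30 min at 37 °C in 10 mM Tris-HCl pH 7.9, 50 mM NaCl, 5 mM MgCl2, 1 mM EDTA, 1 mM ATP, 15 µg/mL BSA. Stopped with 7 mM EDTA; 0.8% agarose in TAE, ethidium bromide stain, UV quantitation as % relaxation inhibition.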

[5] = target: DNA topoisomerase 2-alpha (Homo sapiens) (UniProt P11388); test: Inhibition of human recombinant topoisomerase 2alpha assessed as relaxation of supercoiled plasmid DNA pBR322 at 100 uM after 30 mins by ethidium bromide staining based agarose gel electrophoresis; how it was run: as §3
[6] = target: DNA topoisomerase 2-alpha (Homo sapiens) (UniProt P11388); test: Inhibition of human recombinant topoisomerase 2alpha using supercoiled pUC18 as substrate assessed as hydrolysis of ATP preincubated for 30 mins followed by ATP addition measured after 30 mins by malachite green phosphate based ELISA microplate reader analysis
HCT-15 [7] = test: Inhibition of human recombinant topoisomerase mediated DNA relaxation in human HCT15 nuclear lysate at 50 uM preincubated for 24 hrs followed by addition of pBR322 plasmid measured after 30 mins by ethidium bromide staining based agarose gel electrophoresis
How it was run: (§4)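 HCT15 cells treated 24 h with compound, harvested, nuclear lysates prepared and protein measured by Bradford. 100 µg nuclear protein plus 100 ng pBR322 in buffer with Tris-Cl pH 7.5, MgCl2, ATP, EDTA, DTT, KCl, BSA, 30 min at 37 °C. Analyzed on 0.9% agarose with ethidium bromide; lysate-free plasmid control.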

HCT-15 [8] = test: Inhibition of human recombinant topoisomerase mediated DNA relaxation in human HCT15 nuclear lysate at 100 uM preincubated for 24 hrs followed by addition of pBR322 plasmid measured after 30 mins by ethidium bromide staining based agarose gel electrophoresis; how it was run: as §4
[9] = target: DNA topoisomerase 2-alpha (Homo sapiens) (UniProt P11388); test: Activity at human recombinant topoisomerase 2alpha using supercoiled plasmid pBR322 as substrate assessed as stabilization of enzyme-DNA cleavage upto 300 uM after 20 mins by ethidium bromide staining based agarose gel electrophoresis
How it was run: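 Cleavage complex: 125 ng supercoiled pBR322 preincubated 10 min with 3 units human topo IIα, then compound added, 20 min at 37 °C in 10 µL. Stopped with SDS, proteinase K digestion 30 min at 45 °C, heated 2 min at 70 °C. Run on 0.8% agarose with 0.5 µg/mL ethidium bromide in TAE; linear DNA band quantified by UV imaging.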

[10] = target: DNA topoisomerase 2-alpha (Homo sapiens) (UniProt P11388); test: Competitive inhibition of human recombinant topoisomerase 2alpha at 5 to 250 uM using supercoiled plasmid pBR322 as substrate after 30 mins by ethidium bromide staining based agarose gel electrophoresis in presence of ATP
[11] = target: T1, DNA topoisomerase 1 (Homo sapiens); test: Inhibition of human recombinant topoisomerase 1 assessed as relaxation of supercoiled plasmid DNA pBR322 at 20 uM after 30 mins by ethidium bromide staining based agarose gel electrophoresis; how it was run: as §2
[12] = target: DNA topoisomerase 2-alpha (Homo sapiens) (UniProt P11388); settings: 100 uM

DNA topoisomerase 2-alpha (Homo sapiens), sequence (P11388 whole entry): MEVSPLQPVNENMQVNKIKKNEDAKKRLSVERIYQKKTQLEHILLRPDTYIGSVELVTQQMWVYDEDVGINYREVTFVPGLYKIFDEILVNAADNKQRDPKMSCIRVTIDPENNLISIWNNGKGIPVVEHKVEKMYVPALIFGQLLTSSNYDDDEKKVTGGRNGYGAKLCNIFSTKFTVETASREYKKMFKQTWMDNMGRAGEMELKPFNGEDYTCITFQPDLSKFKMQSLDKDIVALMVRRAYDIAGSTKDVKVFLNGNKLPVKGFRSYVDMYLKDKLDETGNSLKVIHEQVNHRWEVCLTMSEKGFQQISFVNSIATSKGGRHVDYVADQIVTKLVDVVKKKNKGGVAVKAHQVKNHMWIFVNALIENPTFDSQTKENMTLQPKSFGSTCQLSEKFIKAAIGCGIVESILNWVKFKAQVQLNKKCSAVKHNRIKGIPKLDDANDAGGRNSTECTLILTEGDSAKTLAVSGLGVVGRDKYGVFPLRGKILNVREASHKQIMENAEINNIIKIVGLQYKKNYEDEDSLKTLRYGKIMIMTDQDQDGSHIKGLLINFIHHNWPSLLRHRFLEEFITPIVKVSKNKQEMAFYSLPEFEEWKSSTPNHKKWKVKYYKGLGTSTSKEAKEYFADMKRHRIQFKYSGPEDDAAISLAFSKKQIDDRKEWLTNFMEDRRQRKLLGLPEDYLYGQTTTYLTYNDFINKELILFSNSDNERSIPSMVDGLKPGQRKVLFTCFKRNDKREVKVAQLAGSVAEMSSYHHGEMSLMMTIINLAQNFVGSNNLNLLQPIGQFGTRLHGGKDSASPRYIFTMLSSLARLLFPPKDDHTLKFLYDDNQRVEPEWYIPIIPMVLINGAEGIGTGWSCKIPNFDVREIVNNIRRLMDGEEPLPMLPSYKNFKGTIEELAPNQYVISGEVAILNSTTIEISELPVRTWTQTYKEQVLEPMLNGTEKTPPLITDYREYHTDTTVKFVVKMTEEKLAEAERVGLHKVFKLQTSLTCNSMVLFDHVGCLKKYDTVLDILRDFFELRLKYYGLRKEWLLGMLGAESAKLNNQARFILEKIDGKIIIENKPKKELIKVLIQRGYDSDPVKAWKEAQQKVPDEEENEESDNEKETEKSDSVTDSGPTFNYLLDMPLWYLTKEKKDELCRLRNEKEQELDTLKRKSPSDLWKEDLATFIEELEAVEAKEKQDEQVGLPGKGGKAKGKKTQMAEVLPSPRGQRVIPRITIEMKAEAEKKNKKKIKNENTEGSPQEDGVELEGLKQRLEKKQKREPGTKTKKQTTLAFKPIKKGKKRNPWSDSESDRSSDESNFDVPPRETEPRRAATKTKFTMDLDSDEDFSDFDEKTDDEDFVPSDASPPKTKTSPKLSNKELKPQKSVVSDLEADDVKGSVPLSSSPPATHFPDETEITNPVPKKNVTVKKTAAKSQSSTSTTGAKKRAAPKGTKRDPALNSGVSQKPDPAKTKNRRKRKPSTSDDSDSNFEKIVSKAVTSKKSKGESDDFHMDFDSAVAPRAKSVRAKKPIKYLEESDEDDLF

Row | SMILES | IC50 (T47D) | inhibition [3] | inhibition [4] | inhibition [5] | inhibition [6] | inhibition (HCT-15 [7]) | inhibition (HCT-15 [8]) | Activity [9] | inhibition [10] | inhibition [11] | inhibition [12] | IC50 [1] | IC50 [2]
1 | CC[C@@]1(O)C(=O)OCc2c1cc1n(c2=O)Cc2cc3ccccc3nc2-1 [CAMPTOTHECIN] | 4.1 µM |  |  |  |  |  |  |  |  |  |  | 7 µM | 7.1 µM
2 | COc1cccc2c1C(=O)c1c(O)c3c(c(O)c1C2=O)C[C@@](O)(C(=O)CO)C[C@@H]3O[C@H]1C[C@H](N)[C@H](O)[C@H](C)O1 [DOXORUBICIN HYDROCHLORIDE] |  |  |  |  |  |  |  |  |  |  |  | 3.2 µM | 23 µM
3 | COc1ccc(C2CC(c3ccccc3)=NN2C(=O)c2ccco2)cc1 (configuration not stated) | 27.3 µM | 0% | 0% | 91.6% |  |  |  |  |  |  |  | > 50 µM | 3.9 µM
4 | COc1ccc(C2CC(c3ccc(Cl)cc3)=NN2C(=O)c2nc3ccccc3s2)cc1 (configuration not stated) | 6.6 µM | 0% | 0% | 89.7% | Dose-dependent effect | 78% | 85.4% | inactive | Active |  |  | 7.2 µM | 4.1 µM
5 | O=C(c1ccco1)N1N=C(c2ccc(Cl)cc2)CC1c1ccco1 (configuration not stated) | > 50 µM | 96.8% | 1.3% | 93.1% |  |  |  |  |  | 4% |  | > 50 µM | > 50 µM
6 | COc1cc([C@@H]2c3cc4c(cc3[C@@H](O[C@@H]3O[C@@H]5CO[C@@H](C)O[C@H]5[C@H](O)[C@H]3O)[C@H]3COC(=O)[C@H]23)OCO4)cc(OC)c1O [ETOPOSIDE] | 6.4 µM |  |  | 95.9% | Dose-dependent effect | 36% |  |  |  |  | inactive | 6.6 µM | 6.9 µM
7 | COc1ccccc1C1=NN(C(=O)c2ccncc2)C(c2ccc([N+](=O)[O-])cc2)C1 (configuration not stated) | > 50 µM | 0% | 0% | 92.8% |  |  |  |  |  |  |  | 7.2 µM | 2.6 µM
8 | COc1ccccc1C1=NN(C(=O)c2ccc([N+](=O)[O-])o2)C(c2ccc([N+](=O)[O-])cc2)C1 (configuration not stated) | > 50 µM | 0% | 2.9% | 92.6% |  |  |  |  |  |  |  | > 50 µM | > 50 µM

The next lines start with results.

Row | IC50 (T47D) | inhibition [3] | inhibition [4] | inhibition [5] | inhibition [6] | inhibition (HCT-15 [7]) | inhibition (HCT-15 [8]) | Activity [9] | inhibition [10] | inhibition [11] | inhibition [12] | SMILES | IC50 [1] | IC50 [2]
9 | 7.5 µM | 0% | 0% | 94.1% |  |  |  |  |  |  |  | COc1ccc(C2=NN(C(=O)c3ccco3)C(c3ccco3)C2)cc1 (configuration not stated) | > 50 µM | 4.3 µM
10 | > 50 µM | 0% | 0% | 92.5% |  |  |  |  |  |  |  | COc1ccc(C2CC(c3ccccc3)=NN2C(=O)c2ccncc2)cc1 (configuration not stated) | > 50 µM | 10.4 µM
11 | 7.9 µM | 0% | 0% | 76% |  |  |  |  |  |  |  | O=C(c1ccncc1)N1N=C(c2ccc(Cl)cc2)CC1c1ccco1 (configuration not stated) | 6.5 µM | 3.1 µM
12 | > 50 µM | 0% | 0% | 91.2% |  |  |  |  |  |  |  | COc1ccc(C2CC(c3ccccc3)=NN2C(=O)c2nc3ccccc3s2)cc1 (configuration not stated) | 6.3 µM | 1.9 µM
